Cneo AK release: Cryptococcus neoformans cell lysis inducers, primary screen, AK release luminescence, single concentration | C. neoformans lysis, adenylate kinase release luminescence, 4 h; normalised: neutral wells 0, clomiphene wells 100 | lysis activity, % at 15 µM | 360,000 compounds, 0.2% hits;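 active = mean lysis activity across replicates of at least 80%, whatever share of replicates individually reach that level; inactive = mean lysis activity below 80%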
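Test system: log-phase Cryptococcus neoformans yeast cells. Input: 5 × 10^6 yeast cells/mL. Medium: fresh YPD growth medium. Doses: single dose. Incubation: static 4 h at 37 °C with compound, 1 h detection. Measured by: luminescent adenylate kinase detection reagent. Read-out: signal increase indicating cell lysis. Benchmarks: Clomiphene.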
ERp5 block: inhibitors of ERp5-driven insulin aggregation, primary screen, biochemical, turbidity, absorbance 650 nm, single point; inhibition, % at 9.99 µM; Protein disulfide-isomerase A6 (Homo sapiens), Q15084; AID 651711, 2012; 90 min; 350,000 compounds, 0.05% hits;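 active = mean replicate inhibition above about 25%, with every replicate also reaching it, limit read from the data, passing the limit was not always enough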
CFTR F508del cor: F508del CFTR correction, initial screen, CFBE line, single point; CFBE cells, YFP halide quenching; stimulated with forskolin plus potentiator P3; % fluorescence drop versus neutral controls; activity (quench increase), % at 7.58 µM; 350,000 compounds, 0.36% hits;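 active = mean added fluorescence quench of at least 8% versus neutral control, with both replicates also reaching 8%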;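 note: cells transiently co-express mutant CFTR-F508del with the halide-sensitive YFP; corrector assay measuring rescue of mutant channel to the surface after 24 h compound exposure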
DENV2 CPE rescue: inhibitors of DENV2 cytopathic effect, primary screen, cell-based, plate reader, single concentration; DENV2-infected cells, cytopathic effect rescue; CPE inhibition, % at 9.99 µM; 350,000 compounds, 1.7% hits; AID 651640, 2012; in the data active = CPE inhibition above about 20%, passing the limit was not always enough; tested in BHK-21 cells;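 note: 0% = median of neutral control wells and 100% = median of positive control wells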
C2C12 statin: suppressors of statin myotoxicity in C2C12 myotubes, primary screen, cell-based, single point, plate reader; AID 602340, 2012; rescue of ATP level, % at 7.49 µM; C2C12 myotubes + simvastatin, ATP luminescence, 48 h; scaled: DMSO 0, geranylgeraniol control 100; 330,000 compounds, 0.78% hits;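 active = mean ATP rescue above about 67%, or every replicate alone reaching that limit, limit read from the data, passing the limit was not always enough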;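 note: myotubes were challenged with 10 µM simvastatin during compound exposure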
PDI inh: inhibitors of human PDI, primary screen, biochemical, turbidity, single point, plate reader | PDI insulin aggregation turbidity, A650, 90 min | inhibition, % at 10 µM | 350,000 compounds, 0.052% hits;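 active = mean inhibition across replicates of 30% or more, whatever share of single replicates reach that level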
Target sequence (P07237 whole entry, looked up): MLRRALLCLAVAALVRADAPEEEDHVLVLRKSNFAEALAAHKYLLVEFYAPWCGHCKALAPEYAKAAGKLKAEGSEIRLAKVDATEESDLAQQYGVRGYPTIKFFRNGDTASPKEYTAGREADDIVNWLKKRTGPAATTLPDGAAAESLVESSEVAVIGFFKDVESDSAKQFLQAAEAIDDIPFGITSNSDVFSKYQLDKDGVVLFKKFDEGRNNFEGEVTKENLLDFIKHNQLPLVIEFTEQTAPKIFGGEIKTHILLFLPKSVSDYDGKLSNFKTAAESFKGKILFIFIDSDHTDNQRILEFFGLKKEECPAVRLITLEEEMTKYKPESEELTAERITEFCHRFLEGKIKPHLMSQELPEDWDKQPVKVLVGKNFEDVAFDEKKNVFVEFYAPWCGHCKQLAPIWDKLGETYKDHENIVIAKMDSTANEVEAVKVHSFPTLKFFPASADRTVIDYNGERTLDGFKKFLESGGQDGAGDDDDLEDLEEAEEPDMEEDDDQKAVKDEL
Starred values were filed as active, the others as inactive; . = no result shown; ! = not confirmed by another sample. An excerpt weighted towards active compounds, which were near 2.3% of everything screened.

SMILES	Cneo AK release	ERp5 block	CFTR F508del cor	DENV2 CPE rescue	C2C12 statin	PDI inh
CC(=O)Nc1cccc(C(=O)OCC(=O)Nc2ccc(Cl)cn2)c1	-1	1	-2	56*	-6	0
C[C@@H](O)C#Cc1ccc2c(c1)O[C@@H](CN(C)Cc1ccccn1)[C@@H](C)CN([C@@H](C)CO)S2(=O)=O	-6	-1	2	0	6	.
COc1ccc(CNC(=O)[C@H](C)N2C(=O)N3CCc4c([nH]c5ccc(OC)cc45)[C@@]3(C)C2=O)cc1	0	3	2	5	10	.
C[C@@H]1CN([C@H](C)CO)S(=O)(=O)c2ccc(-c3cccc(C#N)c3)cc2O[C@H]1CN(C)C(=O)C1CC1	0	-2	1	19	-31	.
O=C(CSCc1ccc(Cl)cc1)N/N=C/c1ccccc1	10	.	.	.	114*	7
Cc1occc1C(=O)N1CCCC(N2CCN(c3ccccc3F)CC2)C1 (stereo not drawn)	0	3	4	26*	3	12
O=S(=O)(Nc1cccc2cccnc12)c1ccccc1	0	-2	-11	-5	43	-4
C[C@@H]1CN([C@H](C)CO)C(=O)Cc2cc(NC(=O)Nc3ccccc3)ccc2O[C@@H]1CN(C)C(=O)Nc1ccc(C(F)(F)F)cc1	57	.	-1	-5	-18	.
COc1ccc(NC(=O)C(OC(=O)c2cnc(C)cn2)c2ccccc2)cc1Cl (stereo not drawn)	.	-7	-7	75*	2	2
CCCNC(=O)N1[C@H](CO)[C@H](c2ccc(C3=CCCC3)cc2)[C@@H]1CNC(C)=O	-1	.	-5	-11	-3	.
Cc1ccc(C(=O)CN(Cc2ccccc2)C2=NCCS2)cc1	4	-2	.	9	.	-6
Cc1cc(C)c(C(=O)NC2CCCc3c2cnn3-c2cccc(C)c2C)o1 (stereo not drawn)	-3	2	8.4*	-6	3	13
C/C=C/c1ccc([C@@H]2[C@@H](CO)N(C(=O)COC)[C@@H]2CNC(=O)CC)cc1	5	-3	-5	5	13	.
C[C@H]1CCCCO[C@@H](CN(C)Cc2ccc3c(c2)OCO3)[C@@H](C)CN([C@@H](C)CO)C(=O)c2cc(NS(=O)(=O)c3cccs3)ccc2O1	-4	.	0	59*!	.	.
CCOC(=O)N1CCN(C(=O)Cn2nc(C)c3sc4ccccc4c3c2=O)CC1	4	.	.	.	103*	6
COC(=O)CSC1=C(C#N)C(c2ccc3c(c2)OCO3)C2=C(CCCC2=O)N1 (stereo not drawn)	-5	.	.	.	3	12
O=C(N[C@@H]1CC[C@@H](CCn2cc(C3(O)CCCC3)nn2)O[C@@H]1CO)C1CCCC1	0	1	-1	-8	0	.
C[C@@H]1CCCCO[C@H](CN(C)S(=O)(=O)c2ccc(Cl)cc2)[C@@H](C)CN([C@H](C)CO)C(=O)c2cc(NC(=O)NC3CCCCC3)ccc2O1	-2	-3	2	17	.	.
COc1ccccc1NC(=O)N1CC(=O)N2[C@H](CO)[C@@H](c3ccc(-c4ccc(F)cc4)cc3)[C@H]2C1	.	6	-5	29*	.	.
NC(=O)C1(c2ccccc2)OC1c1ccccc1 (stereo not drawn)	1	-7	0	41*	14	4
Cc1cc(C(=O)N/N=C/c2ccc(N(C)C)cc2)c2ccccc2n1	.	1	8.3*	2	.	8
CC(=O)OCCn1c2nc(=O)[nH]c(=O)c-2nc2cc(C)c(C)cc21	1	0	18*	-1	15	4
Cc1ccc(-c2ccc3c(c2)O[C@H](CN(C)C(=O)Nc2ccc(C(F)(F)F)cc2)[C@@H](C)CN([C@@H](C)CO)S3(=O)=O)cc1	-2	3	8.7*	17	.	.
CN1CCN(C2CCN(c3ccc(Nc4nnc(Cl)c(Nc5ccccc5S(C)(=O)=O)n4)c(OC(CF)CF)c3)CC2)CC1	4	0	4	37*	-15	-6

From PubChem
